# Bioassay records as filed in PubChem.
# Most compounds without a hit are left out; they make up all but 1.9% or so of the library.
# HCV core dimer = inhibitors of HCV core protein dimerization, primary screen, biochemical, TR-FRET, high-throughput; TR-FRET GST/Flag-core106 dimerization, 1536-well; inhibition, % at 5 µM; 300,000 tested, 0.33% active;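 active means inhibition above the mean of all tested compounds plus 3 SD, set per screening campaign, cut at about 45% in these data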
#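 Material: Tagged HCV core106 pair (GST and Flag) | Amount: GST-core106 13.5 nM, Flag-core106 17 nM | Medium: KF-containing HEPES buffer, pH 7.45, DTT, CHAPS, BSA | Reagent: Eu donor and XL665 acceptor anti-tag antibodies | Schedule: 4 h at 22.5 °C | Technique: Time-resolved FRET, ex 340 nm, em 617 and 671 nm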
# FID counter = compounds displacing fluorescent DNA intercalator, primary screen, artefact control for HCV NS3 helicase inhibitor project, biochemical, FID fluorescence. DNA fluorescent intercalator displacement. inhibition, % at 7.9 µM. 290,000 tested, 0.17% active. AID 1845, 2009; in the data active means inhibition above about 37%;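 further: 0% = vehicle and 100% = reference compound; higher means more ethidium bromide displaced from hairpin DNA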
# pCIP destab = p/CIP-EGFP fusion destabilizers, primary screen, fluorescence, F442A cells. 16 h. 290,000 tested, 0.01% active. decrease of EGFP signal, % at 10 µM. Q05BA5;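 active means EGFP signal decrease of at least 30% at 10 µM or well 3 SD below plate mean, unless failing retest; inactive means the rest, including hits failing retest or dose response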
# HCV NS3 hel inh = inhibitors of HCV NS3 helicase, primary screen, biochemical, Cy5 molecular beacon fluorescence; 290,000 tested, 0.56% active; Hepatitis C virus NS3 helicase; AID 1800, 2009; NS3 helicase DNA unwinding; inhibition, % at 10.9 µM;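 active means inhibition above the mean of all tested compounds plus 3 SD, set per campaign, cut at about 35% in these data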;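 further: 0% = DMSO wells and 100% = thioflavine S control wells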
#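 System: HCV NS3 helicase fragment; control set: DMSO and thioflavine S; technique: Cy5 fluorescence at 0 and 60 min, beacon hairpin quenching; reagent: beacon DNA duplex substrate plus ATP; replicates: singlicate; schedule: 1 h reaction at 25 °C, ATP-initiated; medium: MOPS buffer pH 6.5 with MgCl2, DTT, Tween20, BSA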
# GPR7 antagonist = GPR7 receptor antagonists, primary screen, cell-based, fluorescence, single concentration. Neuropeptides B/W receptor type 1 (Homo sapiens), P48145. AID 1861, 2009. GPR7-expressing cells, fluorescence antagonist assay. 290,000 tested, 1.1% active. inhibition, % at 4.4 µM; in the data active means inhibition above about 16%, passing the limit was not always enough;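 further: cells stimulated with the agonist NPW; 0% = agonist with vehicle and 100% = vehicle without agonist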
# Active calls of the source: *; x = no result given.
SMILES,HCV core dimer,FID counter,pCIP destab,HCV NS3 hel inh,GPR7 antagonist
COc1ccccc1NC(=O)C1Cc2ccccc2CN1C(=O)c1ccco1 (configuration not stated),21,-21,3,8,-2
CC(C)C(NC(=O)OCc1ccccc1)C(=O)OCC(=O)NCc1ccco1 (configuration not stated),75*,-27,7,20,1
CN(C)CCCN(C(=O)c1ccc(S(=O)(=O)N2CCCCC2)cc1)c1nc2cc3c(cc2s1)OCO3,-20,38*,2,-43,18
Cc1cc(=O)oc2cc(OCC(=O)NCc3ccco3)ccc12,-4,94*,0,0,-15
COC(=O)c1[nH]nc(-c2ccccc2)c1-c1ccccc1,1,x,x,x,x
CCS(=O)(=O)c1ccc(OC)c(N=Nc2ccc(O)c3ncccc23)c1,-12,-2,4,0,-6
CCCCCCCCCCCCS(=O)(=O)CCC(=O)O,3,-19,-1,5,-15
COc1ccc(S(=O)(=O)c2c(N)n(Cc3ccco3)c3nc4ccccc4nc23)cc1,72*,-12,-49,35,1
COc1ccc(NC(=O)CSc2nc3[nH]ncc3c(=O)[nH]2)c(OC)c1,0,x,x,x,x
O=C(O)Cn1ccc2cc(S(=O)(=O)N3CCCCCC3)ccc21,4,-37,-1,-1,-6
O=C(NC1CCCC1)C(c1cccs1)N(CC1CCCO1)C(=O)Cc1cccs1 (configuration not stated),7,-28,-2,-1,18*
COc1cc(CCCN2CCNC[C@@H]2Cc2ccccc2)cc(OC)c1OC,-11,x,x,x,x
O=C(COC(=O)c1n[nH]c2ccccc12)Nc1cccc(S(=O)(=O)N2CCOCC2)c1,x,-11,11,-4,1
Cc1c(NC(=O)COC(=O)CCc2c[nH]c3ccccc23)c(=O)n(-c2ccccc2)n1C,-5,-12,-6,12,-5
Cc1nc(Cl)c(C(=O)NCc2ccccc2)c(C)c1Cl,-7,-1,2,6,-18
COc1ccc(C(=O)N=C2SC3CS(=O)(=O)CC3N2c2ccc(N(C)C)cc2)cc1OC (configuration not stated),-2,-28,-8,-24,-32
NS(=O)(=O)c1ccc(NC(=O)c2ccc(S(=O)(=O)N3CCc4ccccc43)cc2)cc1,58*,-18,0,-17,0
CNc1nc(C)c(C(=O)OCC(=O)OC)s1,-4,37*,4,-4,-9
Cc1cc(SCC(=O)NC(=O)NCc2ccco2)nc2c(C)cccc12,48*,-7,-14,22,-6
Cc1cccc(C)c1NC(=O)CN1C(=O)COc2ccccc21,-13,-8,-4,23,0
O=C(CCc1c[nH]c2ccccc12)OCc1ccc(Br)cc1,1,-11,-10,-8,-11
C=CC[n+]1c(/C=C2\C=Cc3cc(C)ccc3N2CC)ccc2ccccc21,-7,3,-41,-9,35*
Cc1ccc(-n2c(SCC(=O)NCc3ccco3)nc3sc4c(c3c2=O)CC(C)(C)SC4)cc1,68*,-43,-12,29,-11
CCc1cccc(NS(=O)(=O)c2c(C)nc3sc(CC)nn3c2=O)c1,6,-43,6,36,21*
NCCCCCc1cn(CC(=O)NCCCCCCCCCCC(=O)N2CCNCC2)nn1,5,x,x,x,x
SMILES,HCV core dimer,FID counter,pCIP destab,HCV NS3 hel inh,GPR7 antagonist
CC1(O)C(=O)C=C2C=C(c3ccc(C#N)cc3)OC=C2C1=O (configuration not stated),55*,x,x,x,x
N#Cc1c(C#N)c(O)c2ccccc2c1O,-30,2,1,3,-3
COc1ccc(S(=O)(=O)c2nnn(-c3cccc(Cl)c3)c2N)cc1,3,-13,3,-11,20*
N=c1c2c(-c3ccccc3)c(-c3ccccc3)n(Cc3ccccc3)c2ncn1CCCn1ccnc1,0,40*,8,-83,-3
C#CCOCCOCCOCCNc1nc(N2CCN(C(=O)[C@H](CCCCN)n3cc([C@@H](N)CO)nn3)CC2)nc(N2CCN(C(=O)[C@H](Cc3cc4ccccc4[nH]3)n3cc([C@@H](N)CO)nn3)CC2)n1,-3,x,-8,x,x
COc1ccc(CNC(=O)COC(=O)/C=C/c2cccs2)cc1,6,-16,-2,-3,4
CC12CCC(C/C1=N\OC(=O)c1c(F)cccc1F)C2(C)C (configuration not stated),1,1,-5,-12,18
CCn1c(N2CCN(S(=O)(=O)c3ccc(OC)cc3)CC2)nc2ccccc21,8,-35,-26,-9,-5
CN(C(=O)CC1C(=O)NCCN1Cc1ccc(F)c(F)c1)C1CCCCC1 (configuration not stated),0,-18,-7,-19,3
CC(C)Nc1ccc(Nc2ccnc3cc4ccccc4cc23)cc1,-21,73*,-10,-6,6
Cc1nnc(SCC(=O)Nc2sccc2C#N)s1,33,-5,-6,18,-3
NC(=O)COc1ccc(-n2cnnn2)cc1,46*,1,-6,-16,-4
CCN(CC)CCSc1nc(O)c(-c2ccccc2)c(=O)n1-c1ccccc1,-2,-6,0,1,-2
COc1ccc(C(C(=O)NC2CCCC2)N(C(=O)c2ccco2)c2ccccc2OC)cc1 (configuration not stated),19,-40,6,-17,-3
Cc1cc(/C=N/NC(=O)Cn2c3ccccc3c(=O)c3ccccc32)c(C)n1-c1ccccc1,62*,-6,-5,20,12
CC(C)(C)C(=O)Nc1ccc(S(=O)(=O)Nc2nccs2)cc1,-4,-8,-8,0,-11
COC/C=C/C1=CC2=CC(=O)C(C)(OC(=O)c3ccco3)C(=O)C2=CO1 (configuration not stated),51*,x,-9,x,x
O=C(O)COc1ccc(/C=N/NC(=O)c2cccc3ccccc23)cc1,6,-11,6,8,-3
CCN(C(=O)C(C)N1C(=O)/C(=C/c2ccco2)SC1=S)C1CCS(=O)(=O)C1 (configuration not stated),9,-13,-7,22,20
Nc1nonc1-c1nc2ccccc2n1CC(=O)N/N=C\c1ccc(-c2ccc(Cl)cc2)o1,84*,5,-5,5,-5
O=C(O)CC(c1cccc2ccccc12)N1Cc2ccccc2C1=O (configuration not stated),3,-38,-12,9,7
CS(=O)(=O)NCCSc1nnnn1-c1ccccc1,-2,0,-5,16,18*
O=C(c1ccc(C#CC2(O)CCCCC2)cc1)N1CCN(C(c2ccccc2)c2ccccc2)CC1,53*,-35,-6,-10,-15
N#Cc1c(NC(=O)CCn2cnc3ccccc3c2=O)oc(-c2ccccc2)c1-c1ccccc1,25,-9,-4,5,18*
CCCN(CCC)CCCNC(=O)c1cc2c(=O)[nH]c3ccccc3c2s1,-12,13,-14,1,-5
